From ChEMBL document CHEMBL4699451, “Discovery of BIIB068: A Selective, Potent, Reversible Bruton's Tyrosine Kinase Inhibitor as an Orally Efficacious Agent for Autoimmune Diseases” (J Med Chem, 2020)

Experiments:
[1] = Clearance in dog at 1 mg/kg, iv; format: ADME, organism-based, Canis lupus familiaris; conditions: in vivo
[2] = target: T1, Tyrosine-protein kinase BTK (Mus musculus, UniProt P35991); experiment: Inhibition of BTK in DBA1 mouse whole blood assessed as reduction in BTK phosphorylation; format: tissue-based
T1 sequence (P35991 whole entry): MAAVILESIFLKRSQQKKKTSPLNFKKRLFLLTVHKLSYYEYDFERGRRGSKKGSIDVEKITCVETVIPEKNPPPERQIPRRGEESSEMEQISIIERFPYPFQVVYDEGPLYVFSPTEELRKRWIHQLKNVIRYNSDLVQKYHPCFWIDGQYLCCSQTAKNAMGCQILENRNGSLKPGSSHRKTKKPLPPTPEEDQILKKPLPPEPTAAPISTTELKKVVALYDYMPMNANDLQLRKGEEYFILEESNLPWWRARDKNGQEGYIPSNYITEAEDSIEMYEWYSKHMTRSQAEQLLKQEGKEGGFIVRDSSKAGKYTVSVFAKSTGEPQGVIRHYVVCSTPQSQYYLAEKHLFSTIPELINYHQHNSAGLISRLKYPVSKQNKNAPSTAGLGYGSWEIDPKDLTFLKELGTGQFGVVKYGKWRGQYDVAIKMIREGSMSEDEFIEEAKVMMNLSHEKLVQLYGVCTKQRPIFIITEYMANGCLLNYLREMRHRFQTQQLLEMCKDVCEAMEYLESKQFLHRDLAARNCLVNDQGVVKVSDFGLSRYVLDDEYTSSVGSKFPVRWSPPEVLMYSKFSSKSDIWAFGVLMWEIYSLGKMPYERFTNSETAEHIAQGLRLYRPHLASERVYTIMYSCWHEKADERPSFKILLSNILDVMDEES

[3] = Genotoxicity in Sprague-Dawley rat assessed as micronuclei formation by micronucleus assay; format: toxicity
Outline: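 In vivo micronucleus test in Sprague-Dawley rats; bone marrow scored for micronuclei, clastogenic activity and disruption of the mitotic apparatus.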

[4] = Toxicity in Sprague-Dawley rat assessed as histopathological changes measured up to 13 weeks; conditions: in vivo, 2184 h
Outline: (§1)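 GLP toxicity studies lasting up to 13 weeks, run in Sprague-Dawley rats and cynomolgus monkeys.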

[5] = Volume of distribution at steady state in cynomolgus monkey at 1 mg/kg, iv; format: ADME, organism-based, Macaca fascicularis; conditions: in vivo, read-out: Vdss
Outline: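 Intravenous dosing at 1 mg/kg; vehicle 70:30 PEG-400:H2O solution.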

[6] = AUC in dog at 5 mg/kg, po; format: ADME, organism-based, Canis lupus familiaris; set-up: dose 5 mg/kg; conditions: in vivo
[7] = Half life in human at 10 to 120 mg administered orally using tablet form of sample; format: ADME; conditions: in vivo, po, dose 10-120 mg
Outline: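 Phase I single ascending dose study in healthy volunteers; oral tablet at 10 mg escalating through a 120 mg cohort; plasma pharmacokinetics followed, median t1/2 reported per cohort.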

[8] = Half life in rat at 1 mg/kg, iv; format: ADME, organism-based; conditions: in vivo
[9] = Cmax in cynomolgus monkey at 5 mg/kg, po; format: ADME, organism-based, Macaca fascicularis; set-up: route oral, dose 5 mg/kg; conditions: in vivo
[10] = Stability in rat plasma assessed as parent compound remaining after 6 hrs; format: ADME, cell-free; conditions: read-out: Stabilty
Outline: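 Compound incubated in plasma for 6 hours, then percentage of parent compound remaining determined.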

[11] = AUC in rat at 5 mg/kg, po; format: ADME, organism-based; set-up: dose 5 mg/kg; conditions: in vivo
[12] = Drug metabolism in human liver microsomes assessed as O-deisopropylation; format: ADME, Microsome
[13] = Toxicity in cynomolgus monkey assessed as effect on gross pathology measured up to 13 weeks; set-up: species or system Macaca fascicularis; conditions: in vivo, 2184 h; outline: as §1
[14] = Oral bioavailability in rat at 5 mg/kg; format: ADME, organism-based; conditions: in vivo
Outline: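 Oral dosing in rats; vehicle 0.1% CMC/0.2% Tween-80.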

[15] = Kinetic solubility of compound at pH 6.8 by shake flask method; format: physicochemical; conditions: buffer, read-out: Kinetic_solubility
[16] = Protein binding in cynomolgus monkey plasma assessed as unbound fraction; format: ADME, cell-free, Macaca fascicularis
[17] = Lipophilicity, log D of compound at pH 7.4 by shake flask method; format: physicochemical; conditions: buffer
Cytochrome P450 2B6 = target: T2, Cytochrome P450 2B6 (Homo sapiens, UniProt P20813); experiment: Induction of CYP2B6 in human hepatocytes up to 50 uM; format: ADME, cell-based, Hepatocyte
T2 sequence (P20813 whole entry): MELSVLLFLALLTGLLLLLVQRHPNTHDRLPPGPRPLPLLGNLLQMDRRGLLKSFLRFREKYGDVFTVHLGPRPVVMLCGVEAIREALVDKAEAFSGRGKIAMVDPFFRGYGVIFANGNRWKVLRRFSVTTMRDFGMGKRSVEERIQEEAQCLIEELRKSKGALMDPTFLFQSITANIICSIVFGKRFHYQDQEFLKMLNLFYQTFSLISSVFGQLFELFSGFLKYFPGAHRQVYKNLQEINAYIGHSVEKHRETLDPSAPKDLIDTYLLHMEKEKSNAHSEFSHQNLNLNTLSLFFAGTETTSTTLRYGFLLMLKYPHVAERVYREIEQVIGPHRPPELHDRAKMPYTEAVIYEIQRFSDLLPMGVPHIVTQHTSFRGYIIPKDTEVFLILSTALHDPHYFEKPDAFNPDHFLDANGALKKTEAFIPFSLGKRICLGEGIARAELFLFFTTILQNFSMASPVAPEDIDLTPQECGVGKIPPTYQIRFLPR
Outline: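 Sandwich-cultured human hepatocytes exposed at concentrations up to 50 μM; induction of CYP1A2, 2B6 and 3A4 assessed.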

[18] = Cmax in dog at 5 mg/kg, po; format: ADME, organism-based, Canis lupus familiaris; set-up: route oral, dose 5 mg/kg; conditions: in vivo
[19] = Protein binding in dog plasma assessed as unbound fraction; format: ADME, cell-free, Canis lupus familiaris
[20] = Toxicity in cynomolgus monkey assessed as effect on organ weight measured up to 13 weeks; set-up: species or system Macaca fascicularis; conditions: in vivo, 2184 h; outline: as §1
[21] = Toxicity in Sprague-Dawley rat assessed as effect on respiratory system administered as single dose; conditions: in vivo
Outline: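 Single-dose CNS and respiratory safety studies in rats.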

[22] = AUC (infinity) in Sprague-Dawley rat at 50 mg/kg; format: ADME, organism-based; set-up: time infinity, dose 50 mg/kg; conditions: in vivo
Outline: (§2)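 Sprague-Dawley rats and cynomolgus monkeys given compound daily in GLP toxicity studies lasting up to 13 weeks; daily AUCinf taken at the no-observed-adverse-effect dose level of each species.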

[23] = Clearance in cynomolgus monkey at 1 mg/kg, iv relative to hepatic blood flow; format: ADME, organism-based, Macaca fascicularis; conditions: in vivo
[24] = target: T1, Tyrosine-protein kinase BTK; experiment: In vivo inhibition of BTK in TI-2 antigen/ NP-Ficoll-induced DBA1 mouse immunized model assessed as reduction in BTK phosphorylation administered orally twice daily for 10 days measured post last dose; format: functional, organism-based
Outline: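 Female DBA/1 mice, nine per arm, were immunized with 30 µg NP-Ficoll ip on day 0 and dosed PO twice daily for 10 days (1-50 mg/kg/dose) in 0.5% carboxymethylcellulose/0.1% Tween 80. On day 10, serum NP-specific IgM was measured by ELISA on NP-BSA plates (biotin anti-IgM, streptavidin-HRP, ABTS, 405 nm) and titer interpolated against a pooled positive serum standard, reported as reduction vs vehicle. Whole-blood pBTK was taken at pre-last dose and 1 and 4 h post final dose.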

[25] = Toxicity in cynomolgus monkey measured up to 13 weeks; set-up: species or system Macaca fascicularis; conditions: in vivo; outline: as §1
Cytochrome P450 3A4 [26] = target: T3, Cytochrome P450 3A4 (Homo sapiens, UniProt P08684); experiment: Time-dependent inhibition of CYP3A4 in human liver microsomes using testosterone in presence of NADPH by LC-MS/MS analysis; format: ADME
T3 sequence (P08684 whole entry): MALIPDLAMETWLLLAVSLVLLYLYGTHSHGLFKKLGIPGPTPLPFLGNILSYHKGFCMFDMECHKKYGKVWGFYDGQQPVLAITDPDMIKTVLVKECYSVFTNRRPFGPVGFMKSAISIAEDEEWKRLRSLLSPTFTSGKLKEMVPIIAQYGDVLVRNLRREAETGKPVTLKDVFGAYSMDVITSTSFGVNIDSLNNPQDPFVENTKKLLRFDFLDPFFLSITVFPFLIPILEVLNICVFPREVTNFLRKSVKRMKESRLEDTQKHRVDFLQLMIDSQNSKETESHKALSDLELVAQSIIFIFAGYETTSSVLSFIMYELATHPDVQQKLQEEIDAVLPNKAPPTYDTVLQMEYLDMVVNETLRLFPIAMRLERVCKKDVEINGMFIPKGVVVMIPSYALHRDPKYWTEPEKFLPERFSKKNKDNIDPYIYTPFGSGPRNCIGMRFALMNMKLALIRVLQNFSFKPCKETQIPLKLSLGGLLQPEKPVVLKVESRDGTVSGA

[27] = Tmax in human at 10 to 120 mg administered orally using tablet form of sample; format: ADME; conditions: in vivo, po, dose 10-120 mg
Outline: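 Single ascending oral tablet doses from 10 mg up to 120 mg given to healthy volunteers; plasma concentration followed over time after dosing.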

Cytochrome P450 3A4 [28] = target: T3, Cytochrome P450 3A4; experiment: Inhibition of CYP3A4 in human liver microsomes using testosterone as substrate measured after 15 mins in presence of NADPH by LC-MS/MS analysis; format: ADME
[29] = Toxicity in Sprague-Dawley rat assessed as effect on clinical sign measured up to 13 weeks; conditions: in vivo, 2184 h; outline: as §1
[30] = AUC (infinity) in cynomolgus monkey at 100 mg/kg; format: ADME, organism-based, Macaca fascicularis; set-up: time infinity, dose 100 mg/kg; conditions: in vivo; outline: as §2

clearance [1]: 11 mL/min/kg | IC50 [2]: 170 nM | Vd [5]: 0.7 L/kg | AUC [6]: 1940 ng·h/mL | half-life [7]: 360 min | half-life [8]: 72 min | Cmax [9]: 282 ng/mL | remaining at 6 h [10]: > 95% | AUC [11]: 11900 ng·h/mL | Drug metabolism [12]: Metabolite_Detected | bioavailability [14]: 48% | solubility kinetic [15]: > 10 µg/mL | fraction unbound [16]: 0.0362 | logD [17]: 2.92 | Activity (Cytochrome P450 2B6): Not Active | Cmax [18]: 652 ng/mL | fraction unbound [19]: 0.113 | AUC(0-inf) [22]: 376 µg·h/mL | CL [23]: 26% | IC50 [24]: 130 nM | Ki (Cytochrome P450 3A4 [26]): 50 µM | Tmax [27]: 54 min | IC50 (Cytochrome P450 3A4 [28]): > 25 µM | AUC(0-inf) [30]: 129 µg·h/mL
SMILES: Cc1cc(-c2ccnc(Nc3cnn(C)c3)n2)ccc1CNC(=O)N1CC(OC(C)C)C1
Activity [3]: Non-Toxic | Activity [4]: Non-Toxic | Activity [13]: Non-Toxic | Activity [20]: Non-Toxic | Activity [21]: Non-Toxic | NOAEL at 2184 h [25]: 100 mg/kg/day | Activity [29]: Non-Toxic
